rCAG binder = molecules binding r(CAG) RNA repeats. r(CAG) RNA repeat, TO-PRO-1 dye displacement fluorescence. inhibition, % at 3 µM. 370,000 compounds, 1.3% hits. AID 651821;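 active = inhibition above the plate cutoff, the mean of all test compounds on that plate plus 3 SD, cut at about 35% in these data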;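 also: 0% = DMSO alone and 100% = 100 µM mitoxantrone as full dye displacement; higher means more dye released from RNA so lower well fluorescence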
HTRA1 inh = inhibitors of human serine peptidase HTRA1 | 340,000 compounds, 0.5% hits | AID 504803 | recombinant HTRA1, FP-rhodamine activity-based probe, fluorescence polarization | inhibition, % at 5.96 µM | Q92743; in the data active = inhibition above about 36%;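 also: 0% = enzyme with DMSO and 100% = wells lacking enzyme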
Target sequence (Q92743 whole entry, looked up): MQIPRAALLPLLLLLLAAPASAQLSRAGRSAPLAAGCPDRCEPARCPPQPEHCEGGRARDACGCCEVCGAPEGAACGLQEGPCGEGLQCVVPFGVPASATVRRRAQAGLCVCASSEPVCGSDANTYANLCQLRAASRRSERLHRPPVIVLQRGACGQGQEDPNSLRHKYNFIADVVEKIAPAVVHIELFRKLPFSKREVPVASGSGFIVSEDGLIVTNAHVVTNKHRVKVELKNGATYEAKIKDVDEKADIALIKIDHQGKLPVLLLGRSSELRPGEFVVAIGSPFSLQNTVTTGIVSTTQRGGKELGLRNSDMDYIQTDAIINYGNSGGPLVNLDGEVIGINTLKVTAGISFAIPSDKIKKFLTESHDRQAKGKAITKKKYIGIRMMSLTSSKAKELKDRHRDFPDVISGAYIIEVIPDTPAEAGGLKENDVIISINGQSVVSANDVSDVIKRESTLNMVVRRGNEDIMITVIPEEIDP
ABHD4 inh = inhibits mouse alpha/beta hydrolase domain 4; Q8VD66; purified mABHD4, FP-Rh probe fluorescence polarization; inhibition, % at 8.92 µM; 370,000 compounds, 0.54% hits; AID 720543;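 active = inhibition exceeding the mean over every tested compound plus 3 SD, cut at about 30% in these data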;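 also: 0% = plate median of compound wells and 100% = S159A mutant with DMSO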
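system = mouse ABHD4 enzyme, wild type | medium = HEPES pH 7.0, NaCl, Pluronic buffer | also added = FP-Rh probe | incubation = Enzyme–compound pre-incubation 45 min, then probe 60 min, both 25 °C | technique = fluorescence polarization, excitation 525 nm, emission 598 nm, BODIPY TMR filters | controls = S159A mutant high control, sample median low control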
PRMT1 FP inh = blocks human protein arginine methyltransferase 1; inhibition, % at 2.79 µM; recombinant PRMT1, activity-based probe fluorescence polarization; 370,000 compounds, 1.3% hits; AID 652257;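 active = inhibition above about 21% made by adding two undisclosed values, limit read from the data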
SIAE inh = human SIAE inhibition, primary screen; Q9HAT2; SIAE FP-Rh probe binding, fluorescence polarization; inhibition, % at 9.66 µM; 370,000 compounds, 0.69% hits;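 active = inhibition above a cutoff: mean of compounds within the control limits plus 3 SD of those, cut at about 17% in these data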;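 also: 0% = plate median of compound wells and 100% = probe without SIAE protein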
PRMT1 inh conf = confirmation of human PRMT1 inhibitors. shares compounds with PRMT1 FP inh. recombinant His-PRMT1, activity-based probe fluorescence polarization. inhibition, % at 2.79 µM. 3,300 compounds, 42% hits. AID 687036;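 active = mean inhibition across replicates above the hit cutoff derived for the earlier primary screen, cut at about 22% in these data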
* hit, by the source's call; i = inactive; . = no result given. Shown are actives, neighbours in structure and some others; about 3.3% of the full set was active somewhere.

SMILES	rCAG binder	HTRA1 inh	ABHD4 inh	PRMT1 FP inh	SIAE inh	PRMT1 inh conf
Cc1cc(=O)[nH]c(SCc2nnnn2-c2ccc(Cl)cc2)n1	2	2	9	37*	7	55*
COc1ccc(-n2sc3ccccc3c2=O)cc1	2	2	16	82*	12	82*
CCCn1c(N)c(C(=O)COC(=O)/C=C/c2ccc(OC(F)F)c(OC)c2)c(=O)[nH]c1=O	1	-3	-3	1	-8	.
O=C(NNc1nc2cc3c(cc2s1)OCO3)c1cccc(F)c1	11	17	20	33*	-3	11
Cc1ccc(C(=S)N2CCCCCC2)cc1	-1	-1	3	8	-2	.
CC/C(=C/c1sc2ccc(C)cc2[n+]1CCO)SC	-5	2	2	52*	1	17
COc1cccc(N2CCN(C(=O)c3ccc(Cl)c(NC4=NC5CS(=O)(=O)CC5S4)c3)CC2)c1 (stereo not drawn)	1	3	6	0	-5	.
Cc1ccc(S(=O)(=O)Nc2cccc(C(=O)NCc3cccnc3)c2)cc1F	0	7	-4	2	5	.
Cc1c(N2C(=O)/C(=C\C3CC=CCC3)SC2=S)c(=O)n(-c2ccccc2)n1C (stereo not drawn)	7	-3	10	43*	-2	25*
CC[n+]1c(C)sc2c(C)cc(C)cc21	-3	4	-2	46*	0	20
Cc1ccc2c(c1)c1c(n2CC(O)CN2C(=O)CNC2=O)C(=O)CCC1 (stereo not drawn)	8	0	10	33*	11	1
O=C1NN(c2ccccc2)C(=O)/C1=C\c1ccccc1	10	6	9	6	0	.
O=C(Nc1ccccc1)N1CCc2scc[n+]2-c2ccccc21	11	4	2	56*	2	19
C#CCN(C[C@H]1[C@H](OC(=O)Nc2cccs2)[C@H](OC(=O)Nc2cccs2)CN(C(=O)OC(C)C)N1C(=O)OC(C)C)S(=O)(=O)c1ccc(C)cc1	19	.	-17	2	-10	.
CCc1cc2c(=O)n(Cc3ccco3)c(SCC(=O)N3CCCc4ccccc43)nc2s1	8	-52	1	46*	-1	10
Clc1ccc2nc(-c3cccc(Br)c3)c(Cc3ccccc3)n2c1	31	.	-6	-1	-8	.
CN(c1ccccc1)S(=O)(=O)c1ccc(NC(=O)c2nc(S(C)(=O)=O)ncc2Cl)cc1	6	-29	-10	40*	-6	49*
O=C(NCC1CCCCC1)c1ccc2sc([C@H]3C[C@H](O)[C@@H](CO)O3)nc2c1	3	.	2	3	4	.
FC(F)(F)c1cccc(-c2nc3nc(Cl)c(Cl)nc3[nH]2)c1	.	-10	.	.	.	.
COc1ccc(OC)c(-c2cc(C3CCN(c4cc(Cl)nc(N)n4)CC3)[nH]n2)c1	0	-36	-5	40*	-2	-1
CCN(CC)c1ccc(/C=N/n2c(-c3ccccc3Br)n[nH]c2=S)cc1	28	-6	-3	25*	4	8
CCC(CO)Nc1cccc2c1S(=O)(=O)N(Cc1cn(Cc3ccc(C(F)(F)F)cc3)nn1)Cc1ccccc1O2 (stereo not drawn)	3	.	-9	1	1	.
COCCCNC(=O)C[C@H]1C[C@@]2(C(=O)OC)C(=C[C@H](C(C)C)O[C@@H]2C2CC2)N(Cc2ccc3c(c2)OCO3)C1=O	0	.	2	-4	3	.
CCCCn1c(N)c(N(CC(C)C)C(=O)c2ccc(F)c(S(=O)(=O)N3CCOCC3)c2)c(=O)[nH]c1=O	0	-4	6	2	5	.
Cc1oc(-c2ccc(Cl)cc2)nc1CS(=O)CC(=O)NCCCN1CC(C)CC(C)C1 (stereo not drawn)	-4	5	-8	4	3	.
SMILES	rCAG binder	HTRA1 inh	ABHD4 inh	PRMT1 FP inh	SIAE inh	PRMT1 inh conf
O=C1/C(=C\c2cccnc2)Sc2ccccc21	3	-7	-2	31*	-22	4
O=C(NCc1n[nH]c(=S)n1-c1cccc(C(F)(F)F)c1)c1ccc(S(=O)(=O)N2CCCCC2)cc1	21	3	-10	28*	-4	8
Cc1ccc(-c2cccc(NC(=O)C3C(C(=O)O)[C@@H]4C=C[C@H]3C4)c2)o1 (stereo partly drawn)	6	-14	-3	65*	0	10
O=[N+]([O-])c1cccc(NN=Nc2ccccc2)c1	3	4	7	4	3	.
CCCN1C(=O)S/C(=C\c2ccc(N3CCOCC3)o2)C1=O	10	6	-5	26*	2	-72
Cc1ccc(OCC(=O)NCCCNC(=O)c2ccncc2)cc1	0	2	2	3	-5	.
COc1ccc(-c2csc(N(CCCN(C)C)C(=O)c3ccc(F)cc3)n2)cc1	0	-9	6	-2	2	.
O=C(O)c1ccccc1-c1ccc(/C=C/c2cc(C(F)(F)F)[nH]c(=O)n2)o1	i	-4	-30	29*	-28	25*
CC(=O)Nc1ccc(C(=O)Nc2ccc(S(=O)(=O)Nc3nccc(C)n3)cc2)cc1	4	3	2	1	-6	.
Cc1ccccc1-n1c(SCc2c(C)noc2C)nnc1-c1cccnc1	18	-1	0	28*	1	13
O=C(NCc1ccccc1Br)C1CCCO1 (stereo not drawn)	0	2	-1	-4	-2	.
COc1ccccc1C(=O)NNC(=O)c1ccc(NC(=O)C(C)C)cc1	-1	6	-2	0	-7	.
COc1ccc(N2C(=O)CC(Sc3nccc(C)n3)C2=O)cc1 (stereo not drawn)	0	0	2	2	2	.
Cc1ccc(-c2cc(C(=O)Nc3ccccc3C(N)=O)c3ccccc3n2)o1	22	.	-13	65*	-12	28*
O=S1(=O)c2c(cccc2N2CCC[C@@H]2CO)O[C@H]2CCN1C2	4	.	-3	0	-3	.
O=C(C1=C(O)C(=O)N(c2nccs2)C1c1ccccc1)c1cc2ccccc2o1 (stereo not drawn)	-49	-10	13	92*	3	132*
Fc1ccc(C2=CC(c3ccco3)n3ncnc3N2)cc1 (stereo not drawn)	.	0	.	.	.	.
O=C1SC(SCc2ccccc2)=N/C1=C\c1ccc(C(=O)O)cc1	11	-2	8	12	-2	.
Nc1ccc2c3c(cccc13)CC2	-33	24	17	66*	2	9
O=C(COc1ccc(S(=O)(=O)N2CCCCC2)cc1Cl)N1CCCC1	-3	-1	7	3	1	.
NCCSC1CC(=O)N(Cc2ccc(F)cc2)C1=O (stereo not drawn)	2	3	0	27*	-2	11
Cc1ccccc1OCCCn1c(=O)sc2ccccc21	-3	-20	-5	1	5	.
Cc1nnc2c(N(C)S(=O)(=O)c3ccccc3)nc3ccccc3n12	0	1	0	3	-2	.

Source: PubChem BioAssay
